Source: PubChem (The Scripps Research Institute Molecular Screening Center)
This is a sample that favours compounds with a hit; in the whole collection about 1.6% have one here.
TDP2 absorb: TDP2 (human) inhibition, absorbance primary screen | 0.34% of 370,000 active | O95551 | recombinant TDP2, T5PNP hydrolysis, p-nitrophenol absorbance 415 nm | inhibition, % at 12.8 µM;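 active = inhibition above the mean of all tested compounds plus 3 SD, set per campaign, cut at about 25% in these data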;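 note: 0% = DMSO with enzyme and 100% = buffer with substrate but no TDP2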
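Evaluation: % inhibition relative to enzyme-containing and enzyme-free wells. Material: recombinant human TDP2. Benchmarks: enzyme-free and DMSO wells. Timing: enzyme reaction with compound for 2 h at 37 °C. Compound dosing: 12.8 µM only. Measured by: p-Nitrophenol epi absorbance. Reagent: T5PNP substrate at 5 mM, a TopII-DNA adduct mimic. Replication: single well per compound.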
LEDGF integ inh: blocks HIV-1 LEDGF/p75-dependent DNA integration; TR-FRET IN-LEDGF/p75 DNA integration, Eu/Cy5; inhibition, % at 3.7 µM; 0.64% of 370,000 active; AID 743269;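 active = inhibition above the screen-wide mean plus 3 SD, cut at about 13% in these data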;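 note: signal is the Cy5 over europium emission ratio at 671 and 618 nm; 0% = plate median of compound wells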
MBD2 DNA inh: blocks human MBD2 binding to methylated DNA; Q9UBB5; TR-FRET, MBD2 binding to methylated oligonucleotide; inhibition, % at 4.4 µM; 0.31% of 370,000 active; AID 686964; in the data active = inhibition above about 13%
UHRF1 binding: UHRF1 methyl-DNA binding inhibition; Q96T88; UHRF1 binding to methylated oligo, TR-FRET; inhibition, % at 4.4 µM; 0.75% of 370,000 active; in the data active = inhibition above about 21%;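 note: UHRF1 SRA domain binding a hemimethylated CpG hairpin DNA probe; 0% = median of test compound wells and 100% = reference inhibitor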
Target sequence (Q96T88 whole entry, looked up, the tested form may be a part): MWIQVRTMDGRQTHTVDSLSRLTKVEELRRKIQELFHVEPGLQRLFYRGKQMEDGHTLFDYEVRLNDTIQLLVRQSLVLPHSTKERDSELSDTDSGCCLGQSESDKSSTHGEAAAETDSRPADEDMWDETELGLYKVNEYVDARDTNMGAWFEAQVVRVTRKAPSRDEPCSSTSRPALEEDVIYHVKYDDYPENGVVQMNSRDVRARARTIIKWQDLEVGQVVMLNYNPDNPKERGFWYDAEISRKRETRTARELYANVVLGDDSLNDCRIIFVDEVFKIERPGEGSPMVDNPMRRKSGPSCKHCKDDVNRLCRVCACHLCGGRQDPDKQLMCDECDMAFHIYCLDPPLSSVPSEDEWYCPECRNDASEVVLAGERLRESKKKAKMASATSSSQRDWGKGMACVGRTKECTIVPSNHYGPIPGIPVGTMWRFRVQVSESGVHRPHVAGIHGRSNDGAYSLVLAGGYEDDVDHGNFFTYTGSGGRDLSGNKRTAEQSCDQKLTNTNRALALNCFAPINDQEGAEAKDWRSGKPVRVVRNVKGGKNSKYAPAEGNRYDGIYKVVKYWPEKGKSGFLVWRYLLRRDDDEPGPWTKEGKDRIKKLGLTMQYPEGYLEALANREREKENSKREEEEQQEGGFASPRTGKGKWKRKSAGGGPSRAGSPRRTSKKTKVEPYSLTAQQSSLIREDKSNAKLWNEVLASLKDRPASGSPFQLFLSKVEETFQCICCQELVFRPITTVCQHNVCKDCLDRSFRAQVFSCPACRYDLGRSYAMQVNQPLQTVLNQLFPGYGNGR
The depositor's hits bear a star.

SMILES	TDP2 absorb	LEDGF integ inh	MBD2 DNA inh	UHRF1 binding
O=C(Nc1ccc(F)cc1F)Nc1csc2ccccc12	-10.2	-4.7	0.3	33.1*
O=C(CCC(=O)Nc1ccc(F)cc1)N/N=C/c1ccc(O)cc1O	-2.3	-8.2	5.8	24.2*
O=C(C[C@@H]1C[C@@H]2c3cc(NS(=O)(=O)c4ccc(F)cc4)ccc3O[C@@H]2[C@H](CO)O1)NCc1ccc(Oc2ccccc2)cc1	-11.7	1.8	10.4	23.4*
Cc1cc(Nc2nc3ccccc3[nH]c2=O)n(-c2ccccc2)n1	-5.9	2.9	0.7	2.8
CC(=O)Nc1ccc(NC(=O)COC(=O)c2n[nH]c3ccccc23)cc1	1.1	-0.4	-2.1	32.2*
Cc1ccc(S(=O)(=O)NC2=C(N3CCN(Cc4ccccc4)CC3)C(=O)c3ccccc3C2=O)cc1	0.8	2.9	-8.3	-6.2
COc1cc(C(F)(F)F)nc2ccc(C#CCOC(=O)Nc3ccccc3)cc12	2.8	-1.2	5.2	21.1*
COCCCN1C(=O)[C@H](CC(=O)N2CCC(c3ccccc3)CC2)[C@]2(C(=O)OC)CCCCC=C12	-2.1	6.7	-2.4	-2.8
Cc1cc(C)c(O)c(C(=O)CC2CC(=O)NC(=O)C2)c1	7.4	-1.4	3.4	-3.1
N=C1/C(=C/c2ccc(Br)o2)C(=O)N=C2SC(CC(=O)N3CCCC3)=NN12	6.4	16.0*	-1.1	14.8
CCS(=O)(=O)N1Cc2ccccc2CC1C(=O)Nc1ccc(C)cc1 (stereo not drawn)	-20.1	-3.3	-7.3	0.1
COc1ccc(C2/C(=C(/O)c3ccc(C)cc3)C(=O)C(=O)N2CC2CCCO2)cc1OC (stereo not drawn)	0.2	1.0	5.5	21.8*
COc1cc(/C=C(\C#N)C(N)=O)ccc1OCc1c(C)no[n+]1[O-]	-10.0	2.8	-0.8	1.6
COC(=O)[C@@]12CCCCC3=C1N(CCC3)C(=O)[C@H]2CC(=O)N1CCSCC1	1.8	-1.3	6.3	-2.5
CCCCCCSc1cc(-c2nc3ccc(Cl)cn3c2NC2CCCCC2)ccc1OC	2.9	-0.5	0.2	57.7*
COc1ccc(CN2C(=O)c3cccnc3C2=O)cc1S(=O)(=O)N(C)Cc1ccco1	1.2	-4.8	2.0	0.8
Cn1cc(CCOCc2ccc(Br)cc2)c2ccccc21	-2.5	-0.7	3.1	-1.6
Cc1cc(C)c2nc(NNC(=O)c3ccc(S(=O)(=O)N4CC(C)CC(C)C4)cc3)sc2c1 (stereo not drawn)	-10.8	14.9*	5.0	-2.4
O=C(c1cccc(S(=O)(=O)Nc2ccccc2Cl)c1)N1CCN(c2ccccc2O)CC1	1.7	-1.9	3.3	21.4*
CC1CCc2c(sc(NC(=O)/C=C/c3cccs3)c2C(=O)O)C1 (stereo not drawn)	-7.0	31.1*	-2.2	-1.7
CC(=O)N1c2ccc(S(=O)(=O)NCC3CCC(C(=O)NC4CCC(C)CC4)CC3)cc2CC1C (stereo not drawn)	12.2	-4.6	-0.2	3.9
COc1ccc(C(C)=O)cc1COC(=O)c1ccc2c(c1)OCCO2	7.7	-1.0	1.1	-3.5
COc1cc(N2C[C@@]3(O)CC[C@@H](O)[C@@H](OC)[C@@H]3[C@@](C)(O)[C@@H]2CC=C(C)C)cc(OC)c1OC	-2.7	-1.4	2.3	0.0
COc1ccccc1N1CCN(C(=O)COc2cc(C)cc(C)c2)CC1	8.1	1.4	10.4	27.5*
CCc1sc(C(=O)NCCc2ccc(S(N)(=O)=O)cc2)cc1C	5.5	0.1	8.4	0.1
SMILES	TDP2 absorb	LEDGF integ inh	MBD2 DNA inh	UHRF1 binding
COc1ccc(N2CC(C(=O)N/N=C/c3ccc(C)cc3)CC2=O)cc1 (stereo not drawn)	1.2	1.2	9.0	23.9*
O=C(CC1CCCC1)NNC(=O)c1ccccc1O	7.4	-5.5	4.2	36.2*
CCCCCCN=C1CC(C)(C)CC(=O)/C1=C(/O)CCC	-18.0	6.0	1.6	23.4*
Cc1cccn2c(/C=N/OCc3cccc(F)c3)c(-c3ccc(Cl)cc3)nc12	9.7	-0.9	7.7	22.8*
CCCS(=O)(=O)N1CCN(Cc2ccco2)CC1	9.1	3.4	-2.2	24.9*
COc1ccc(CNS(=O)(=O)/C=C/c2ccc(F)cc2CNC(=O)OC(C)(C)C)cc1	7.1	-0.6	2.8	-3.8
Cc1ccc2nc(N3C(=O)C(O)=C(C(=O)c4ccc(C)o4)C3c3ccco3)sc2c1 (stereo not drawn)	2.8	7.6	-4.7	0.1
CCCc1ccc(S(=O)(=O)N2CCN(Cc3ccco3)CC2)cc1	6.6	0.2	1.9	-2.4
CC(C)C(NC(=O)C1CCCCC1)C(=O)NCCc1ccccc1 (stereo not drawn)	3.2	-1.4	5.6	20.7*
COC(=O)C1CCCN(C(=O)C(Cc2ccc3c(c2)OCO3)NC(C)=O)C1 (stereo not drawn)	3.6	1.3	2.5	-0.6
COc1ccc(OCCOC(=O)Nc2ccccc2)cc1	0.1	0.1	-4.5	1.3
c1ccc(Cc2cnc(N3CCN(Cc4csc5ccccc45)CC3)nc2)cc1	3.0	6.0	10.0	-2.2
Cc1c(NC(=O)/C(C#N)=C/c2ccc(-c3cc(Cl)ccc3Cl)o2)c(=O)n(-c2ccccc2)n1C	-1.6	0.7	-2.6	-2.3
O=C(C[C@H]1C(=O)N(C2CCCCC2)C[C@@H]1c1ccccc1)Nc1ccc(Br)cc1	6.2	10.5	11.9	21.6*
CC(C)(C)CC(C)(C)NCC(=O)Nc1c2c(nc3ccccc13)CCC2	11.8	-0.8	4.5	27.3*
Cc1cnc(C(=O)OCC(=O)NC2CCCCCC2)cn1	2.9	-0.6	0.7	22.3*
O=C(CCN1C(=O)/C(=C/c2ccccc2)SC1=S)NC1CCS(=O)(=O)C1 (stereo not drawn)	2.4	0.8	-1.5	-2.7
CCCc1c2c(cc3c(=O)cc(C(=O)OCC)oc13)CCCC2	0.1	0.0	4.0	74.4*
CCOC(=O)[C@]12CCCCC/C=C\1N(CCc1ccc(Cl)cc1)C(=O)[C@H]2CC(=O)NCCC(C)C	-1.4	2.1	2.4	0.7
CC(CNC(=O)CC[C@H]1O[C@@H](n2cnc3c(NC(=O)c4ccccc4)ncnc32)[C@H](O)[C@@H]1O)c1ccccc1 (stereo partly drawn)	-9.0	1.0	-0.4	27.0*
Cc1ccc(-n2c(C)cc(-c3csc(N)n3)c2C)cc1	1.2	7.8	1.0	-0.1
Cn1c(=O)[nH]c(=O)c2c1ncn2CCN1CCOCC1	2.8	7.5	-6.8	2.0
